The values below come from ChEMBL document CHEMBL5712073, “DNA methylation in small cell lung cancer defines distinct disease subtypes and correlates with high expression of EZH2” (Oncogene, 2015).

Activity calls are given as the source filed them. The calls are words filed in the database; no cut-off is given here.

Data set [1] concerns the target Histone-lysine N-methyltransferase EZH2 (Homo sapiens) (UniProt Q15910). Put plainly: Inhibition of EZH2 in human PDX LX92 cells assessed as decrease in H3K27me2 level after 7 days by Westernblot analysis. The data set is classed as cell-based. The conditions noted are these: time 7.0 day. Summed up:
(§1)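 Ex vivo LX92 cultures (dissociated PDX cells in DMEM:F12 plus EGM-2 growth factors, 5,000 cells/well) given EZH2 inhibitor daily at 1 µM final, DMSO vehicle. Day 7 lysates probed by Western blot for EZH1, EZH2, H3K27me2 and H3K27me3.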

In data set [2] the test system is PDX LX92. Put plainly: Antiproliferative activity against human PDX LX92 cells assessed as resazurin conversion measured upto 7 days by alamar blue based assay. Format: functional, cell-based. The conditions noted are these: time <= 7.0 day. Summed up:
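LX92 PDX dissociated, filtered through 70 µm mesh, washed, red cells lysed; ~1×10^6 viable cells cultured in DMEM:F12 with EGM-2 growth factors. About 72 h after dissociation, seeded 5,000 cells/well; compound added daily at 1 µM final, DMSO vehicle. Viability read by resazurin conversion over time for 7 days; 2-way ANOVA with Dunnett adjustment.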
(Alamar Blue is a resazurin reagent that responds to reducing activity.)

For data set [3], the target named is Histone-lysine N-methyltransferase EZH2 (Homo sapiens) (UniProt Q15910). Put plainly: Inhibition of EZH2 in human PDX LX92 cells assessed as decrease in H3K27me3 level after 7 days by Westernblot analysis. The conditions noted are these: time 7.0 day. Format: cell-based. Summed up: as §1
The subject of data set [4] is PDX LX92. Put plainly: Antitumor activity against human PDX LX92 cells xenografted in athymic nude mouse assessed as reduction of H3K27me3 level at 100 mg/kg, bid measured upto 42 days by Westernblot analysis. The data set is classed as functional, organism-based. The conditions noted are these: time <= 42.0 day. Summed up:
(§2)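 Mice implanted subcutaneously in the right hind flank with 5×10^6 viable cells in 1:1 HBSS:matrigel; randomized at ~150 mm3 tumor volume. Drug formulated in 0.5% NaCMC with 0.1% Tween-80 in water, dosed BID (10AM/4PM), Mon-Fri. Tumors harvested 2 h after final dose for Western blot.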
(In general: Xenograft models place foreign cells or tissue in a host animal.)

Data set [5] concerns PDX LX92. Put plainly: Antitumor activity against human PDX LX92 cells xenografted in athymic nude mouse assessed as reduction of EZH1 level at 100 mg/kg, bid measured upto 42 days by Westernblot analysis. The data set is classed as functional, organism-based. The conditions noted are these: time <= 42.0 day. Summed up: as §2
The subject of data set [6] is PDX LX92. Put plainly: Antitumor activity against human PDX LX92 cells xenografted in athymic nude mouse assessed as reduction of H3K27me2 level at 100 mg/kg, bid measured upto 42 days by Westernblot analysis. Format: functional, organism-based. The conditions noted are these: time <= 42.0 day. Put shortly:
as §2

The test system of data set [7] is PDX LX92. Put plainly: Antitumor activity against human PDX LX92 cells xenografted in athymic nude mouse assessed as reduction of EZH2 level at 100 mg/kg, bid measured upto 42 days by Westernblot analysis. The data set is classed as functional, organism-based. The conditions noted are these: time <= 42.0 day. Put shortly: as §2
A short description of data set [8]: Toxicity in athymic nude mouse xenografted with human PDX LX92 cells assessed as tolerability at 100 mg/kg, bid measured upto 42 days. The conditions noted are these: in vivo, 1008 h, time < 42 day. The data set is classed as organism-based. Put shortly: (§3)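 Subcutaneous right-flank xenograft of 5×10^6 viable cells in 1:1 HBSS:matrigel; mice randomized at ~150 mm3. Vehicle 0.5% NaCMC with 0.1% Tween-80 in water; dosing Mon-Fri. Tumor volumes and body weights measured twice weekly.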

Data set [9] can be described thus: Toxicity in athymic nude mouse xenografted with human PDX LX92 cells assessed as tolerability at 100 mg/kg, qd measured upto 42 days. The data set is classed as organism-based. The conditions noted are these: in vivo, 1008 h, time < 42 day. Summed up:
as §3

Chain of Histone-lysine N-methyltransferase EZH2 (Homo sapiens) (Q15910 whole entry, looked up): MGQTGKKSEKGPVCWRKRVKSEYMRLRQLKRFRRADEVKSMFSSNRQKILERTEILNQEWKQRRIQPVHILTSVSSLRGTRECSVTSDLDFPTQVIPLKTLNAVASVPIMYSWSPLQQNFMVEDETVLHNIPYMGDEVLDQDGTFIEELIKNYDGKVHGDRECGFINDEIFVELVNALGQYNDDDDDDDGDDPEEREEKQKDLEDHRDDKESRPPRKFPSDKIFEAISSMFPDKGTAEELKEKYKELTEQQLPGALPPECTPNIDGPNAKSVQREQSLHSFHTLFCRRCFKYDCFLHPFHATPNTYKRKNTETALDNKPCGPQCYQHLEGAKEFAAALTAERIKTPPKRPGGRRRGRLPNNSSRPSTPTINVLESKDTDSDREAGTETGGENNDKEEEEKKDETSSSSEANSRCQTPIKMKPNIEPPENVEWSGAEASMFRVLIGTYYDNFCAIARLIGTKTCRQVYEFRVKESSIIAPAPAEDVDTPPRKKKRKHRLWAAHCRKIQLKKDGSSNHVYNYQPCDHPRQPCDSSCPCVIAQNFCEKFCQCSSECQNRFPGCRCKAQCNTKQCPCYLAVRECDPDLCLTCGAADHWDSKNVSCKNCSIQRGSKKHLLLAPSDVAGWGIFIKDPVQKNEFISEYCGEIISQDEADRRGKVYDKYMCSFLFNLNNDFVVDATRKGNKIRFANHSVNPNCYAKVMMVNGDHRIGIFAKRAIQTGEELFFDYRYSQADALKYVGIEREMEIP

Consider `Cc1cc(C)c(CNC(=O)c2cc(-c3ccc(CN4CCOCC4)cc3)cc3c2cnn3C2CCCC2)c(=O)[nH]1`, for which the inhibition entry in data set [1] and in [3] was “Active” in each case. Besides, the outcome in the data set with PDX LX92 [2] was Active.

As to `CCCc1cc(C)[nH]c(=O)c1CNC(=O)c1cc(-c2ccc(N3CCN(C(C)C)CC3)nc2)cc2c1cnn2C(C)C`, in the data set with PDX LX92 [2], the outcome was Active. Also, in data set [3], the inhibition result is “Active”.

For the compound `CCN(c1cc(-c2ccc(CN3CCOCC3)cc2)cc(C(=O)NCc2c(C)cc(C)[nH]c2=O)c1C)C1CCOCC1` [TAZEMETOSTAT], the outcome with PDX LX92 [4], in the data set with PDX LX92 [5], in the data set with PDX LX92 [6] and in the data set on PDX LX92 [7] was Active. Moreover, the Activity entry in data set [8] and in [9] was “Non-Toxic” throughout.

Consider `CCCc1cc(C)[nH]c(=O)c1CNC(=O)c1cc(-c2ccnc(N3CCN(C)CC3)c2)cc2c1cnn2C(C)C`, for which, in the data set on PDX LX92 [2], the outcome was Active. In [3], the inhibition result is “Active”.
